In ChEMBL document CHEMBL1157557, “Synthesis and evaluation of 1,4-diphenylbutadiene derivatives as inhibitors of plasminogen activator inhibitor-1 (PAI-1) production” (Bioorg Med Chem, 2010):

Key:
Bos taurus [1] = species: Bos taurus; experiment: Inhibition of LPS-induced plasminogen activator inhibitor-1 production in BCAEC assessed as relative inhibitory potency in BCAEC at 1 uM after 24 hrs by ELISA relative to T-686; type: functional
Procedure, shortened: (§1)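 Bovine endothelial cells (BCaEs, passages 8–9) grown to confluence in E'MEM with 10% FCS, then serum-starved 24 h. Compound added (10 µM […]; 1 µM LPS-induced, 2 µM TGF-β-induced) with or without LPS 1 µg/ml or TGF-β 0.3 ng/ml. After 24 h, conditioned medium cleared by centrifugation (3000 rpm, 10 min, 4 °C) and PAI-1 antigen measured by specific ELISA; activity expressed relative to T-686 reference.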

Bos taurus [2] = species: Bos taurus; experiment: Inhibition of TGF-beta-induced plasminogen activator inhibitor-1 production in BCAEC assessed as relative inhibitory potency in BCAEC at 2 uM after 24 hrs by ELISA relative to T-686; type: functional; procedure, shortened: as §1
[3] = Photostability assessed as compound remaining by HPLC analysis; type: physicochemical
Procedure, shortened: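 Stock (100 µg/ml in acetonitrile) 0.1 ml mixed with 0.9 ml 0.1 N HCl; kept at room temperature 24 h under room light or foil-protected. Read-out as % compound remaining.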

Rattus norvegicus [4] = species: Rattus norvegicus; experiment: Genotoxicity in rat assessed as chromosomal aberration; type: toxicity, organism-based; conditions: in vivo
[5] = Metabolic stability in dog blood assessed as compound remaining after 1 hr by HPLC analysis; type: ADME, tissue-based, Canis lupus familiaris; conditions: read-out: Stability
Procedure, shortened: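 Stock (100 µg/ml in acetonitrile) diluted tenfold with saline; 0.3 ml added to 3 ml heparinized dog blood prewarmed to 37 °C and incubated at 37 °C. After 1 h plasma separated with diethyl ether by centrifugation and parent level determined by HPLC; reported as % remaining.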

[6] = Oral bioavailability in dog; type: ADME, organism-based, Canis lupus familiaris; conditions: in vivo
[7] = Aqueous solubility in water; type: physicochemical
Bos taurus [8] = species: Bos taurus; experiment: Inhibition of LPS-induced plasminogen activator inhibitor-1 production assessed as relative inhibitory potency in BCAEC at 10 uM after 24 hrs by ELISA relative to T-686; type: functional; procedure, shortened: as §1
Rattus norvegicus [9] = experiment: Toxicity in rat assessed as decrease in locomotor activity at 300 mg/kg, po; conditions: in vivo
[10] = Inhibition of LPS-induced plasminogen activator inhibitor-1 production in BCAEC after 24 hrs by ELISA; type: functional, Bos taurus
Procedure, shortened: (§2)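 BCaEs (passages 8–9) confluent in E'MEM/10% FCS, serum-starved 24 h, then exposed to compound with LPS (1 µg/ml) or TGF-β (0.3 ng/ml) for 24 h. Medium centrifuged at 3000 rpm, 10 min, 4 °C, and PAI-1 antigen quantified by specific ELISA.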

[11] = Inhibition of TGF-beta-induced plasminogen activator inhibitor-1 production in BCAEC after 24 hrs by ELISA; type: functional, Bos taurus; procedure, shortened: as §2
Rattus norvegicus [12] = experiment: Toxicity in po dosed rat assessed as increase in bleeding time administered QD for 8 consecutive days measured after 2 hrs of last dose by tail incision bleeding time test; type: organism-based; conditions: in vivo
Procedure, shortened: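 Rats were dosed orally once daily for 8 days at 10, 30 and 100 mg/kg, with vehicle controls. Under Nembutal anaesthesia (50 mg/kg ip), 2 h after the last dose, a 2 mm deep incision was made 3.5 cm from the tail tip. Blood was blotted onto filter paper every 30 s, and bleeding time was taken as the time until no blood appeared.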

[13] = Therapeutic index, ratio of ED100 for increase in bleeding time in po dosed rat to ED50 for decrease in thrombus weight in po dosed rat venous thrombosis model; type: organism-based; conditions: in vivo, read-out: TI
Procedure, shortened: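 ED100 for prolonged bleeding time (tail incision, oral, daily for 8 days) was divided by ED50 for thrombus weight reduction in the venous thrombosis model (oral, daily for 8 days; ligated vena cava, thromboplastin injected 2 h after the last dose, thrombus dry weight).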

Rattus norvegicus [14] = experiment: Antithrombotic activity in po dosed rat venous thrombosis model assessed as decrease in thrombus weight administered QD for 8 consecutive days measured after 2 hrs of last dose; type: functional
Procedure, shortened: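 Rats were dosed orally once daily for 8 days at 0.3, 1 and 3 mg/kg, with vehicle controls. They were anaesthetised with Nembutal 50 mg/kg ip, and all vena cava branches between the left renal vein and the bifurcation were ligated. 2 h after the last dose, 0.1 ml of 1:10 diluted rabbit brain thromboplastin was injected into the penile dorsal vein. Thrombus dry weight was measured.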

Rattus norvegicus [15] = experiment: Antithrombotic activity in rat arterio-venous shunt model of thrombosis assessed as inhibition of thrombus formation at 10 mg/kg, po QD for 8 consecutive days measured after 2 hrs of last dose; type: functional
Procedure, shortened: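 Rats given test article orally 10 mg/kg once daily for 8 days, controls vehicle. Under Nembutal (50 mg/kg ip), a saline-filled polyethylene tube holding silk thread was placed from the right carotid artery to the left jugular vein. Two hours after the last dose the clamp was released, blood perfused 30 min, and wet weight of thread-bound thrombus taken.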

COC(=O)C(=C(/C)c1cc(OC)cc(OC)c1)/C(=C\c1ccccc1)C(=O)O
Activity (Bos taurus [1]): 0.4
Activity (Bos taurus [2]): 0.3

COc1cc(OC)cc(/C(C)=C2\C(=O)N(Cc3ccncc3)C(=O)\C2=C\c2ccccc2)c1.Cl
Stability [3]: 38%
Activity (Rattus norvegicus [4]): Non-toxic
remaining at 1 h [5]: 60%
Activity (Bos taurus [1]): 1.8
bioavailability [6]: 18%
solubility [7]: 111 µg/mL
Activity (Bos taurus [2]): 1.4

COC(=O)C(=C(/C)c1cc(OC)cc(OC)c1)/C(=C\c1ccccc1)C(=O)NN1CC[N+](C)([O-])CC1
Activity (Bos taurus [1]): 0.2

COC(=O)C(=C(/C)c1cc(OC)cc(OC)c1)/C(=C\c1ccccc1)C(=O)Nc1cccnc1.Cl
Stability [3]: 88%
Activity (Bos taurus [1]): 2.2
bioavailability [6]: 17%
Activity (Bos taurus [2]): 1.1

COC(=O)C(=C(/C)c1cc(OC)cc(OC)c1)/C(=C\c1ccccc1)C(=O)Nc1nnn[nH]1
Activity (Bos taurus [1]): 0.1

COC(=O)C(=C/c1cc(OC)c(OC)c(OC)c1)/C(C(N)=O)=C(\C)c1ccccc1
Activity (Bos taurus [8]): 0.3

COC(=O)C(=C(/C)c1cc(OC)cc(OC)c1)/C(=C\c1ccncc1)C(N)=O.Cl
Stability [3]: 97%
Activity (Rattus norvegicus [4]): Toxic
Activity (Bos taurus [1]): 1.5
bioavailability [6]: 78%
Activity (Bos taurus [2]): 1.1

COC(=O)C(=C(/C)c1cc(OC)cc(OC)c1)/C(=C\c1ccccc1)C(=O)NCc1cccnc1.Cl
Activity (Rattus norvegicus [9]): Toxic
Stability [3]: 90%
Activity (Rattus norvegicus [4]): Non-toxic
Activity (Bos taurus [1]): 1.3
bioavailability [6]: 21%
Activity (Bos taurus [2]): 1.8

COC(=O)C(=C(/C)c1cc(OC)cc(OC)c1)/C(=C\c1cccnc1)C(N)=O
Activity (Bos taurus [1]): 0.8
Activity (Bos taurus [2]): 1.2

COC(=O)C(=C/c1cc(OC)c(OC)c(OC)c1)/C(=C\c1ccccc1)C(N)=O
Activity (Bos taurus [8]): 0.9

COC(=O)C(=C/c1cc(OC)c(OC)c(OC)c1)/C(=C/c1ccccc1)C(N)=O
Activity (Bos taurus [8]): 0.7

COc1cc(/C=C2/C(=O)NC(=O)/C2=C/c2ccccc2)cc(OC)c1OC
IC50 [10]: 900 nM
Stability [3]: 12%
Activity (Rattus norvegicus [4]): Toxic
IC50 [11]: 4300 nM
bioavailability [6]: 3%

COC(=O)C(/C(=C\c1ccccc1)C(N)=O)=C(\C)c1cc(OC)c(OC)c(OC)c1
Activity (Bos taurus [8]): 0.3

CC(=O)CC(c1ccccc1)c1c(O)c2ccccc2oc1=O (configuration not stated) [WARFARIN]
ED100 (Rattus norvegicus [12]): 0.2 mg/kg/day
selectivity ratio [13]: 2
ED50 (Rattus norvegicus [14]): 0.1 mg/kg/day

COc1cc(OC)cc(/C(C)=C2\C(=O)N(Cc3cccnc3)C(=O)\C2=C\c2ccccc2)c1.Cl
Stability [3]: 47%
remaining at 1 h [5]: 65%
Activity (Bos taurus [1]): 1
solubility [7]: 38 µg/mL
Activity (Bos taurus [2]): 1.4

COC(=O)C(=C(/C)c1cc(OC)cc(OC)c1)/C(=C\c1ccccc1)C(=O)Nn1cnnc1
Activity (Bos taurus [1]): 0.6

COC(=O)C(=C(/C)c1cc(OC)cc(OC)c1)/C(=C\c1ccccc1)C(=O)NC1CCN(C)CC1
Activity (Bos taurus [1]): 0.8
Activity (Bos taurus [2]): < 0.1

COC(=O)C(=C\c1cc(OC)c(OC)c(OC)c1)/C(=C\c1ccccc1)C(N)=O
Activity (Bos taurus [8]): 0.7

COC(=O)C(=C(/C)c1cc(OC)cc(OC)c1)/C(=C\c1ccccc1)C(=O)Nc1ncccn1
Activity (Bos taurus [1]): 0.1

COC(=O)C(=C/c1cc(OC)c(OC)c(OC)c1)/C(C(N)=O)=C(/C)c1ccccc1
Activity (Bos taurus [8]): 0.2

COC(=O)C(=C(/C)c1cc(OC)cc(OC)c1)/C(=C\c1ccccc1)C(=O)N1CCN(C)CC1
Activity (Bos taurus [1]): 0.3
Activity (Bos taurus [2]): 0.3

COC(=O)C(=C(/C)c1cc(OC)cc(OC)c1)/C(=C\c1ccccc1)C(=O)NN1CCN(C)CC1.Cl
inhibition in vivo at 10 mg/kg (Rattus norvegicus [15]): 22%
ED100 (Rattus norvegicus [12]): > 100 mg/kg/day
Activity (Rattus norvegicus [9]): Non-toxic
Stability [3]: 91%
Activity (Rattus norvegicus [4]): Non-toxic
selectivity ratio [13]: > 125
ED50 (Rattus norvegicus [14]): 0.8 mg/kg/day
Activity (Bos taurus [1]): 1.5
bioavailability [6]: 49%
solubility [7]: > 4000 µg/mL
Activity (Bos taurus [2]): 0.9

COC(=O)C(=C(/C)c1cc(OC)cc(OC)c1)/C(=C\c1ccccc1)C(=O)NCc1ccncc1.Cl
Stability [3]: 96%
Activity (Rattus norvegicus [4]): Toxic
Activity (Bos taurus [1]): 2.1
bioavailability [6]: 28%
Activity (Bos taurus [2]): 1.9

COC(=O)C(=C(/C)c1cc(OC)cc(OC)c1)/C(=C\c1ccccc1)C(=O)Nc1cccc2cccnc12
Activity (Bos taurus [1]): 0.4

COC(=O)C(=C(/C)c1cc(OC)c(OC)c(OC)c1)/C(=C\c1ccccc1)C(N)=O
Activity (Bos taurus [8]): 1
Stability [3]: 91%
Activity (Rattus norvegicus [4]): Non-toxic
Activity (Bos taurus [1]): 1.5
bioavailability [6]: 9%
Activity (Bos taurus [2]): 0.7

COC(=O)C(=C(/C)c1cc(OC)cc(OC)c1)/C(=C\c1ccccc1)C(=O)Nc1ccncc1.Cl
Activity (Rattus norvegicus [9]): Toxic
Stability [3]: 85%
Activity (Rattus norvegicus [4]): Non-toxic
Activity (Bos taurus [1]): 1.8
bioavailability [6]: 52%
Activity (Bos taurus [2]): 1.1
